# Legend:
# Format in all cases: functional, cell-based
# MDA-MB-468 = assay: Cytotoxicity against human MDA-MB-468 cells assessed as growth inhibition after 24 to 72 hrs by MTT assay
# In short: (§1)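 About 5000 cells/well were grown 24 h in RPMI-1640 with 10% FBS, then given fresh medium with compound at various concentrations (from 10 mM DMSO stocks) for 24, 48 and 72 h. MTT (5 mg/mL stock) was added for 2 h and formazan dissolved in DMSO. Absorbance was read at 595 nm and expressed as percent proliferation versus DMSO control.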
# [1] = Cytotoxicity against human H1299 cells assessed as growth inhibition after 24 to 72 hrs by MTT assay; conditions: NCI-H1299; in short: as §1
# MDA-MB-231 = assay: Cytotoxicity against human MDA-MB-231 cells assessed as growth inhibition after 24 to 72 hrs by MTT assay; in short: as §1
# MCF7 = assay: Cytotoxicity against human MCF7 cells assessed as growth inhibition after 24 to 72 hrs by MTT assay; in short: as §1
smiles,measurement,setting,value
C=CCn1cc2c3[nH]c4ccccc4c3cc(C(=O)OC)[n+]2c1,IC50,MDA-MB-468,> 30 µM
same,IC50,[1],> 30 µM
same,IC50,MDA-MB-231,23 µM
same,IC50,MCF7,> 30 µM
COC(=O)c1cc2c3ccccc3[nH]c2c2cn(Cc3ccc(F)cc3)c[n+]12,IC50,MDA-MB-468,> 30 µM
same,IC50,[1],> 30 µM
same,IC50,MDA-MB-231,12.8 µM
same,IC50,MCF7,> 30 µM
COC(=O)c1cc2c3ccccc3[nH]c2c2cn(C3CC3)c[n+]12,IC50,MDA-MB-468,> 30 µM
same,IC50,[1],> 30 µM
same,IC50,MDA-MB-231,> 30 µM
same,IC50,MCF7,> 30 µM
COC(=O)c1cc2c3ccccc3[nH]c2c2cn(Cc3ccccc3)c[n+]12,IC50,MDA-MB-468,> 9.27 µM
same,IC50,[1],23.7 µM
same,IC50,MDA-MB-231,11.8 µM
same,IC50,MCF7,6.26 µM
COC(=O)c1cc2c3ccccc3[nH]c2c2cn(-c3ccccc3Br)c[n+]12,IC50,MDA-MB-468,11 µM
same,IC50,[1],> 30 µM
same,IC50,MDA-MB-231,20.7 µM
same,IC50,MCF7,> 30 µM
COC(=O)c1cc2c3ccccc3[nH]c2c2cn(-c3ccc(OC)c(OC)c3)c[n+]12,IC50,MDA-MB-468,11.5 µM
same,IC50,[1],16.4 µM
same,IC50,MDA-MB-231,29.9 µM
same,IC50,MCF7,> 30 µM
CCN(CC)CCn1cc2c3[nH]c4ccccc4c3cc(C(=O)OC)[n+]2c1,IC50,MDA-MB-468,> 30 µM
same,IC50,[1],> 30 µM
same,IC50,MDA-MB-231,> 30 µM
same,IC50,MCF7,> 30 µM
COC(=O)c1cc2c3ccccc3[nH]c2c2cn(-c3cccc(Br)c3)c[n+]12,IC50,MDA-MB-468,15.1 µM
same,IC50,[1],26.9 µM
same,IC50,MDA-MB-231,17.9 µM
same,IC50,MCF7,> 30 µM
COC(=O)c1cc2c3ccccc3[nH]c2c2cn(CCc3ccccc3)c[n+]12,IC50,MDA-MB-468,> 30 µM
same,IC50,[1],> 30 µM
same,IC50,MDA-MB-231,> 30 µM
same,IC50,MCF7,> 30 µM
COC(=O)c1cc2c3ccccc3[nH]c2c2cn(-c3ccc(Cl)cc3C)c[n+]12,IC50,MDA-MB-468,20.2 µM
same,IC50,[1],> 30 µM
same,IC50,MDA-MB-231,23.4 µM
same,IC50,MCF7,> 30 µM
COC(=O)c1cc2c3ccccc3[nH]c2c2cn(C34CC5CC(CC(C5)C3)C4)c[n+]12,IC50,MDA-MB-468,> 30 µM
same,IC50,[1],> 30 µM
same,IC50,MDA-MB-231,> 30 µM
same,IC50,MCF7,> 30 µM
COC(=O)c1cc2c3ccccc3[nH]c2c2cn(Cc3ccc(C)cc3)c[n+]12,IC50,MDA-MB-468,> 30 µM
same,IC50,[1],> 30 µM
same,IC50,MDA-MB-231,11.2 µM
same,IC50,MCF7,> 30 µM
COC(=O)c1cc2c3ccccc3[nH]c2c2cn(-c3ccccc3)c[n+]12,IC50,MDA-MB-468,5.82 µM
same,IC50,[1],8.87 µM
same,IC50,MDA-MB-231,> 30 µM
same,IC50,MCF7,> 30 µM
COC(=O)c1cc2c3ccccc3[nH]c2c2cn(-c3ccccc3I)c[n+]12,IC50,MDA-MB-468,8.02 µM
same,IC50,[1],6.46 µM
same,IC50,MDA-MB-231,7.8 µM
same,IC50,MCF7,5.96 µM
COC(=O)c1cc2c3ccccc3n(Cc3cc(OC)c(OC)c(OC)c3)c2c2cn(-c3ccc(Cl)cc3)c[n+]12,IC50,MDA-MB-468,> 30 µM
same,IC50,[1],> 30 µM
same,IC50,MDA-MB-231,> 30 µM
same,IC50,MCF7,> 30 µM
COC(=O)c1cc2c3ccccc3[nH]c2c2cn(-c3ccc(Cl)cc3)c[n+]12,IC50,MDA-MB-468,10.2 µM
same,IC50,[1],15.4 µM
same,IC50,MDA-MB-231,9.38 µM
same,IC50,MCF7,25.7 µM
COC(=O)c1cc2c3ccccc3[nH]c2c2cn(-c3cccc(C(F)(F)F)c3)c[n+]12,IC50,MDA-MB-468,10.5 µM
same,IC50,[1],10.9 µM
same,IC50,MDA-MB-231,14.6 µM
same,IC50,MCF7,> 30 µM
COC(=O)c1cc2c3ccccc3[nH]c2c2cn(-c3ccc(F)cc3Br)c[n+]12,IC50,MDA-MB-468,9.51 µM
same,IC50,[1],16.4 µM
same,IC50,MDA-MB-231,10.8 µM
same,IC50,MCF7,13.3 µM
COC(=O)c1cc2c3ccccc3[nH]c2c2cn(C3CCCCC3)c[n+]12,IC50,MDA-MB-468,18.2 µM
same,IC50,[1],> 30 µM
same,IC50,MDA-MB-231,> 30 µM
same,IC50,MCF7,> 30 µM
COC(=O)c1cc2c3ccccc3[nH]c2c2cn(-c3ccc(C)cc3Cl)c[n+]12,IC50,MDA-MB-468,> 30 µM
same,IC50,[1],> 30 µM
same,IC50,MDA-MB-231,14 µM
same,IC50,MCF7,> 30 µM

# Source: ChEMBL document CHEMBL3425411, “Synthesis of β-Carboline-Based N-Heterocyclic Carbenes and Their Antiproliferative and Antimetastatic Activities against Human Breast Cancer Cells” (J Med Chem, 2015)
